Screening results from PubChem BioAssay.
This is a sample that favours compounds with a hit; in the whole collection about 1.8% have one here.
DAGLB inh = blocks human DAGLB lipase activity; actives 0.059% (n = 340,000); inhibition, % at 5.17 µM; AID 504411; Q8NCG7; HEK293T DAGLB membrane lysate, EnzChek fluorogenic substrate; in the data active = inhibition above about 34%;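 also: 0% = enzyme with vehicle and 100% = wells lacking enzyme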
Target sequence (Q8NCG7 whole entry, looked up): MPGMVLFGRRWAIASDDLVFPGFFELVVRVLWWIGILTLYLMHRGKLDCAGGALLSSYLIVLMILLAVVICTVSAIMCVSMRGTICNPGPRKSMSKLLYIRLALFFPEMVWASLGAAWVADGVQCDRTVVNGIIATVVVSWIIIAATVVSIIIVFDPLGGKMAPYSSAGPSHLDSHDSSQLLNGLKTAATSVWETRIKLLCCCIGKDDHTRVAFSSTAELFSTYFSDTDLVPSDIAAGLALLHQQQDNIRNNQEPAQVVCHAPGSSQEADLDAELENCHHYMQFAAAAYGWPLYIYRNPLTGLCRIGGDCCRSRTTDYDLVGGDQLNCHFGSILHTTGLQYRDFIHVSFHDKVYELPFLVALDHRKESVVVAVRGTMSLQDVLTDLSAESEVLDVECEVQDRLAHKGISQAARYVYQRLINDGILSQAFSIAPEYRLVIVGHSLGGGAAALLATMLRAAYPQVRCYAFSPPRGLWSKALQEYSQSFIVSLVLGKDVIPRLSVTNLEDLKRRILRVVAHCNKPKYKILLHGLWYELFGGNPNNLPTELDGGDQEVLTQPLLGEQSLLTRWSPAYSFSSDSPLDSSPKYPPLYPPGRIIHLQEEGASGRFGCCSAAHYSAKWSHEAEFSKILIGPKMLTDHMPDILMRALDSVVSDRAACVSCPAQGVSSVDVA
MT1-MMP act inh = inhibitors of human MT1-MMP activation | GFP/RFP ratio change, % at 20 µM | actives 0.061% (n = 360,000) | P50281 | AID 651647 | HT1080 RFP-PRO-GFP cells, GFP/RFP ratio fluorescence, overnight; percent of plate control window, DMSO zero;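 active = GFP/RFP ratio change of at least 30% with cell ATP level not reduced by more than half and red fluorescence within 50% of control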
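Test system: HT1080 RFP-PRO-GFP cells; Benchmarks: DMSO and RFP-L50D-GFP cell wells; Timing: cells overnight before dosing, compound overnight, 37 °C, 5% CO2; Compound: one 20 µM compound dose with 1% DMSO; Read-out: GFP/RFP fluorescence ratio.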
SKN-1 inh = inhibitors of C. elegans SKN-1 | AID 624304 | actives 0.49% (n = 360,000) | inhibition, % at 21.8 µM | C. elegans VP596 Pgst-4::GFP/RFP ratio, acrylamide-induced, 24 h;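 active = interference check ratio from 0.5 to 1.5 plus GFP to RFP signal ratio inhibition reaching or exceeding a fixed threshold, cut at about 30% in these data, passing the limit was not always enough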
hiPSC survival = enhancers of human iPSC single-cell survival. hiPSC single-cell survival, ATPlite luminescence; 100% = ROCK inhibitor wells, 0% = DMSO. survival enhancement, % at 20 µM. actives 0.044% (n = 360,000); in the data active = survival enhancement above about 18%;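 also: cells exposed to compounds for 16 hours before the ATP read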
rRNA inh HTS = inhibitors of bacterial rRNA selective over humanized ribosomes; E. coli WT GFP vs humanized-ribosome RFP mutants, fluorescence, 24 h; stronger effect = lower value; DMSO median 0, no signal -100; GFP signal change (wild-type ribosome), % (concentration not given with the values); actives 1.6% (n = 350,000);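 active = significant combined selectivity score with lowered wild-type GFP, culture density cut under 30%, mutant RFP and density less affected; inactive = any of these conditions unmet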
Cneo AK release = causes C. neoformans cell lysis; adenylate kinase release luminescence, 4 h; normalised: neutral wells 0, clomiphene wells 100; lysis activity, % at 15 µM; actives 0.2% (n = 360,000);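 active = mean lysis activity across replicates of at least 80%, whatever share of replicates individually reach that level; inactive = mean lysis activity below 80%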
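Test system: log-phase Cryptococcus neoformans yeast cells; Quantity: yeast cell density of 5 × 10^6 cells/mL; Buffer or medium: YPD; Doses: single compound concentration per well; Timing: 4 h at 37 °C static, read 1 h later; Measured by: AK luminescence; Read-out basis: lysis from increased AK signal; Control set: Clomiphene as positive control.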
Active calls of the source: *; . = no result shown; ! = not confirmed by another sample.

SMILES | DAGLB inh | MT1-MMP act inh | SKN-1 inh | hiPSC survival | rRNA inh HTS | Cneo AK release
O=C(NCC[C@@H]1CC[C@@H](NS(=O)(=O)c2ccccc2)[C@@H](CO)O1)c1cc(Cl)cc(Cl)c1 | . | . | 17 | . | -16*! | -1
C[C@@H]1CN([C@@H](C)CO)C(=O)c2cc(NS(=O)(=O)c3ccc(F)cc3)ccc2O[C@@H](C)CCCCO[C@@H]1CN(C)Cc1ccc2c(c1)OCO2 | . | . | . | . | 1 | 99*
Cc1ccc(NC2=C(C(=O)c3ccccc3)N(C)S(=O)(=O)c3ccccc32)cc1 | -5 | -4 | -5 | -3 | . | 0
Cc1ccc(C2C(C(=O)c3cccs3)=C(O)C(=O)N2c2cccc(C)n2)cc1 (stereo not drawn) | 3 | -3 | -2 | 0 | -15* | .
C[C@H]1CN([C@@H](C)CO)S(=O)(=O)c2ccc(C#CC3CC3)cc2O[C@@H]1CN(C)Cc1cncnc1 | . | . | . | . | -7 | .
O=C(N/N=C/c1cccc(O)c1)NC1CCCCC1 | 0 | 5 | 1 | 0 | -25* | .
Cc1ccc(Nc2nc(N)nc(CSc3nnc(-c4ccncc4)o3)n2)cc1 | -5 | 11 | 46* | -2 | . | -3
CCn1c(NCc2ccc(N(C)C)cc2)nc2ccccc21 | -6 | 1 | -2 | -2 | . | 1
O=C(NC(=S)N1CCCCC1)c1csc([N+](=O)[O-])c1 | . | 8 | -13 | 0 | -23* | 5
O=C(Nc1ccc(C(=O)N2CCCC2)cc1)C1CCCC1 | -2 | 4 | 8 | -2 | 22 | 2
Cc1noc(C)c1NC(=O)N(C)C[C@@H]1OCCCC[C@H](C)Oc2ccc(NC(=O)Nc3ccc(F)cc3)cc2C(=O)N([C@@H](C)CO)C[C@H]1C | . | . | . | . | 1 | 4
O=C(C[n+]1ccccc1)N/N=C/c1cc(Br)cc(Br)c1O | -1 | 2 | -8 | 0 | . | 1
CO[C@@H]1CN(C)C(=O)c2ccc(NC(=O)C3CC3)cc2OC[C@H](C)N(C(=O)c2ccccn2)C[C@H]1C | . | . | . | . | 4 | 0
CCCc1nc(SCC(=O)N2CCc3ccccc3C2)c2ccccc2n1 | -3 | -4 | 8 | 0 | -27* | -1
COc1ccc(C(=O)C(CN2CCOCC2)c2ccccc2)cc1 (stereo not drawn) | 7 | -6 | 4 | -1 | -50* | -11
COc1ccc(N(CC(=O)N2CCC(Cc3ccccc3)CC2)S(C)(=O)=O)cc1 | 1 | 3 | 2 | -3 | -21* | .
Cc1[nH]n(-c2cccc(Cl)c2)c(=O)c1C=NCC(C)C | 0 | 5 | -4 | 0 | -21* | .
Cc1c(C(=O)Cc2ccccc2)n(C)c2ccccc12 | -12 | -2 | 19 | 1 | -26* | .
N#C[C@@H]1[C@@H](c2ccc(C#CCC3CCCC3)cc2)[C@H](CO)N1C(=O)c1ccccn1 | . | . | . | . | 0 | -1
Cc1ccc(S(=O)(=O)Nc2ccc3c(c2)C(=O)N([C@@H](C)CO)C[C@H](C)[C@@H](CN(C)S(=O)(=O)c2ccc(Cl)cc2)OCCCC[C@@H](C)O3)cc1 | . | . | . | . | 2 | -1
CCOc1ccc(S(=O)(=O)Nc2ccc(S(=O)(=O)N3CCCC3)cc2)cc1 | 0 | -4 | 15 | 3 | -27* | 0
C[C@@H]1CCCCO[C@@H](CN(C)C(=O)Nc2ccccc2)[C@@H](C)CN([C@H](C)CO)C(=O)c2cc(NS(=O)(=O)c3cn(C)cn3)ccc2O1 | . | . | . | . | 5 | -5
CCC(=O)N(C)C[C@H]1Oc2ncc(-c3ccc(C)cc3)cc2C(=O)N([C@@H](C)CO)C[C@H]1C | . | . | . | . | 2 | 0
COc1ccccc1-n1c(SCC(=O)O)nc2c(sc(=S)n2-c2ccc(C)c(C)c2)c1=O | 11 | 4 | -9 | 0 | -21* | 0
CCc1ccc(NS(=O)(=O)c2ccc3[nH]cc(C(=O)N(C)Cc4ccco4)c(=O)c3c2)cc1 | 5 | -5 | 6 | 0 | -25* | -1
SMILES | DAGLB inh | MT1-MMP act inh | SKN-1 inh | hiPSC survival | rRNA inh HTS | Cneo AK release
Cc1c(CC(Cl)(Cl)Cl)c2c(n1O)CC(C)(C)CC2=O | 1 | -2 | 7 | -2 | -32* | .
COc1ccc(/C=N/n2c(=O)[nH]c3c([nH]c4ccc(Cl)cc43)c2=O)cc1CN1CCCCC1 | 2 | 1 | 4 | 0 | 0 | 1
C[C@H](O)[C@@H]1CN2CCc3c([nH]c4c(-c5ccccc5)cccc34)[C@@H]2C[C@@H]1N(C)C(=O)Nc1ccccc1 | . | . | . | . | -34 | .
Cc1onc(-c2ccccc2)c1NC(=O)Nc1ccc(OC(F)F)cc1 | . | 5 | 4 | 1 | -22* | -2
C[C@H](CO)N1C[C@H](C)[C@H](CN(C)C(=O)Cc2ccccc2)OCCCC[C@H](C)Oc2ccc(NS(=O)(=O)c3ccc(F)cc3)cc2C1=O | . | . | . | . | -2 | -4
CCNC(=O)Nc1ccc2c(c1)C(=O)N(C)[C@@H]1CC[C@H](CC(=O)N[C@@H](C)c3ccccc3)O[C@@H]1CO2 | . | . | . | . | -2 | 193*
Fc1ccc2cc(-c3ccccc3)ncc2c1 | -12 | 0 | 40* | -2 | 5 | 2
Cc1noc(C)c1NC(=O)N(C)C[C@H]1Oc2ccc(NC(=O)Nc3ccc4c(c3)OCO4)cc2CC(=O)N([C@H](C)CO)C[C@@H]1C | . | . | . | . | -1 | -3
CCCN(C)C[C@H]1Oc2cc(C#CCC3CCCC3)ccc2S(=O)(=O)N([C@H](C)CO)C[C@@H]1C | . | . | . | . | . | 2
Cc1ccc2sc(NC(=O)c3ccc(N4C(=O)CCC4=O)cc3)nc2c1C | 1 | 4 | -3 | -1 | 5 | 0
CO[C@@H]1CN(C)C(=O)c2cc(NC(=O)C3CCOCC3)ccc2OC[C@H](C)NC[C@H]1C | . | . | . | . | 4 | 2
CC(C)NC(=O)N1CC[C@@H]2[C@@H](CO)N(C)c3ccc(-c4cccc(F)c4)cc3[C@@H]21 | . | . | . | . | 3 | 92*
C[C@H](NC(=O)C[C@@H]1C=C[C@@H](NC(=O)CN2CCOCC2)[C@H](CO)O1)c1ccccc1 | . | . | . | . | 1 | 14
CN1[C@H](C(=O)N2CCc3ccccc3C2)[C@@H](CO)[C@@H]2Cn3c(ccc(-c4ccncc4)c3=O)[C@@H]21 | . | . | . | . | 0 | -1
CC1(C)C2CCC(C2)C1(C)N=C1OC(CCl)CS1 (stereo not drawn) | -3 | 0 | -4 | 0 | -22* | 4
O=c1nc(-c2ccccc2)c2ccccc2[nH]1 | -2 | -2 | 4 | -1 | . | 116*
COCC(=O)N1CCC2(CC1)CN(Cc1cccc(OC)c1)[C@H](CO)c1c2c2ccc(OC)cc2n1C | . | . | . | . | 9 | .
COc1ccc2c3c(n(C)c2c1)[C@@H](CO)N(S(C)(=O)=O)CC31CN(C(=O)C2CCC2)C1 | . | . | . | . | 1 | .
O=c1cc(-c2ccccc2Cl)oc2cccc(O)c12 | -1 | -1 | -1 | 0 | 12 | 0
CC(=O)C1=C(C)OC(N)=C(C#N)C1c1cc2cccc(C)c2nc1Cl (stereo not drawn) | 2 | -3 | -7 | 7 | . | 0
